# Assay outcomes (PubChem BioAssay)
# Shown are actives, neighbours in structure and some others; about 1.9% of the full set was active somewhere.
# ASAP1 GAP inh: inhibitors of human ASAP1 ArfGAP activity. Q9ULH1. ASAP1-stimulated ARF1 GTP hydrolysis, GDP FP detection. inhibition, % at 16.5 µM. actives 0.19% (n = 360,000). AID 624377; in the data active = inhibition above about 25%;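 note: 0% = vehicle with enzyme and substrate and 100% = no enzyme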
# Target sequence (Q9ULH1 325-724 limits assumed): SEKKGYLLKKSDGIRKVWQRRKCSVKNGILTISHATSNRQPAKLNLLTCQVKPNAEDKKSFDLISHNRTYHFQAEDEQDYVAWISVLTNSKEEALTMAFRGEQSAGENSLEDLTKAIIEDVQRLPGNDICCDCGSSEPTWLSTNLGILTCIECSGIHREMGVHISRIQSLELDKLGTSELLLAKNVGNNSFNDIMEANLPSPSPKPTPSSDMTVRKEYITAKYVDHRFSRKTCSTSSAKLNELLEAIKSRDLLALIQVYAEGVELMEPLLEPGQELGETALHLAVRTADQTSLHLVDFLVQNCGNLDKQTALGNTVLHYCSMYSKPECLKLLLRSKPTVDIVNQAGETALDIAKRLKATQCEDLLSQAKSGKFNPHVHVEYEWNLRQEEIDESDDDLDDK
# ARFGAP1 inhibitor: inhibits rat ARF GTPase activating protein 1; Q62848; Arfgap1-stimulated ARF1 GTP hydrolysis, GDP FP detection; inhibition, % at 16.5 µM; actives 0.26% (n = 360,000); AID 651572;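 active = inhibition above a per-plate limit, mean inhibition of low control wells plus 3 SD, cut at about 25% in these data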;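 note: 0% = DMSO wells with enzyme and 100% = wells lacking Arfgap1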
# Target sequence (Q62848 1-136 limits assumed): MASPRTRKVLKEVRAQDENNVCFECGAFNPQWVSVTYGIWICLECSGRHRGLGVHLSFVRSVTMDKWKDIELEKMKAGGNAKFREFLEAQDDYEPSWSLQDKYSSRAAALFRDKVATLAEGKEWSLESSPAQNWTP
#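 Repeats: one replicate per compound; assay system: rat Arfgap1 catalytic domain, aa 1-136; times: enzyme reaction 120 min at 25 °C after 20 min preincubation; detection: FP of antibody-bound GDP Alexa 633 tracer, ex 620/em 688 nm; benchmarks: high control wells lacking Arfgap1, low control full reaction with DMSO; reagent: human ARF1(Δ1-17)-GTP substrate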
# HGIII-sPLA2 inh: Inhibits HGIII-sPLA2 liposome hydrolysis, primary screen; QFRET BODIPY PC-A2 liposome hydrolysis, fluorescence; inhibition, % at 12.2 µM; actives 0.56% (n = 370,000); AID 743126;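 active = inhibition above mean plus 3 SD of compounds lying within the high and low control bounds, cut at about 19% in these data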;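 note: 0% = median of test compound wells and 100% = no enzyme DMSO wells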
# PLC-gamma1 inh: blocks human PLC-gamma1 enzyme activity; purified PLC-gamma1, fluorogenic substrate, fluorescence; inhibition, % at 12.2 µM; actives 0.84% (n = 370,000); AID 720700; in the data active = inhibition above about 9.5%
# PLC-beta3 inh: inhibitors of human phospholipase C beta3 | actives 0.18% (n = 370,000) | Q01970 | Purified PLC-beta3, fluorogenic substrate, fluorescence | inhibition, % at 12.2 µM | AID 720704; in the data active = inhibition above about 11%;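 note: 0% = median of compound wells on plate and 100% = full blocker control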
# The depositor's hits bear a star; nt = no result given.
SMILES,ASAP1 GAP inh,ARFGAP1 inhibitor,HGIII-sPLA2 inh,PLC-gamma1 inh,PLC-beta3 inh
CCC[n+]1c2ccccc2cc2ccccc21,-2.9,-5.0,29.3*,-95.2,-136.7
CN(C(=O)[C@@H](C1CC1)[C@@H](O)c1ccc2ccccc2c1)c1ccccc1,nt,nt,0.4,10.4*,0.1
Clc1nc(-c2ccccn2)nc2scc(-c3ccccc3)c12,-17.2,6.8,20.9*,-115.8,-128.4
CC(/C=N/n1c(-c2ccncc2)n[nH]c1=S)=C\c1ccco1,2.3,3.0,23.3*,-3.0,-11.7
O=C(NCCc1ccccc1)OCc1cn(Cc2ccccc2C(F)(F)F)nn1,nt,nt,-4.2,-1.6,-3.0
COC(=O)c1cccc(-c2ccc(C(c3c(C)[nH][nH]c3=O)c3c(C)[nH][nH]c3=O)o2)c1,25.8*,31.8*,-8.0,3.5,-0.8
O=[N+]([O-])c1c(Nc2ccccc2)ccc2nonc12,3.6,2.2,7.1,9.2,7.3
CC(NC(=O)COC(=O)C12CC3CC(CC(O)(C3)C1)C2)c1ccccc1 (stereo not given),2.4,8.5,1.7,12.6*,12.7*
Cc1cccc(-c2n[nH]c(=S)n2/N=C/C=C/c2ccco2)c1,2.3,-3.9,31.1*,-11.1,-17.0
Cn1c(CSCc2ccc(Cl)c(Cl)c2)n[nH]c1=S,-8.4,-0.1,7.8,-3.8,1.6
CCCC(=O)OCCNc1cc(Sc2nccn2C)c2nonc2c1[N+](=O)[O-],-1.4,9.9,19.3*,1.5,-4.3
CCN(CC)C(=O)CC[C@H]1CC[C@]2(CCCN(C(=O)c3ccc4ccccc4n3)C2)O1,nt,nt,7.2,-1.1,3.1
Nc1ccc2c(c1)Cc1cc(N)c(Cl)cc1-2,-5.4,3.0,23.9*,-33.7,-57.0
O=C(CSc1nc2ccccc2n1CCc1ccccc1)c1ccc(O)c(O)c1,-3.0,-5.6,24.0*,4.2,-6.8
COC(=O)C1=C(C)N(Cc2ccc(C(F)(F)F)cc2)C(=NCc2ccccc2C(F)(F)F)NC1c1ccc(Cl)cc1 (stereo not given),1.4,9.8,7.5,2.4,2.1
O=C(Cc1cccs1)Nc1cccc(C(=O)Nc2ccco2)c1,0.8,4.0,-0.8,7.2,12.9*
O=C(O)c1ccc(S(=O)(=O)/N=C2\C=C(Nc3ccccc3F)C(=O)c3ccccc32)cc1,-1.6,-8.7,-2.4,20.2*,-0.3
O=C(Cc1noc2ccccc12)NNC(=S)Nc1ccccc1,-5.0,0.8,17.6,-1.8,0.2
S=C(NCCCCN(Cc1ccc(Cl)cc1)c1ccc(Br)cn1)NCCCc1cnc[nH]1,11.5,18.1,-15.0,10.2*,-0.9
COCC1CCN(C(=O)CCc2nnc(C3(c4ccc(Cl)cc4)CCC3)o2)CC1,2.5,3.5,4.3,11.6*,2.0
N/C(=N\N=C\c1ccc(O)c(O)c1)c1nonc1N,5.1,16.3,16.3,-21.1,-32.9
Cc1cc(C)c2sc(NNC(=O)c3ccc(S(=O)(=O)N4CCc5ccccc5C4)cc3)nc2c1,17.6,12.7,44.9*,-59.3,-64.4
C=c1[nH]cc(C(C)c2c(C)n(C)c3ccccc23)/c1=C/C (stereo not given),nt,nt,-1.4,-28.2,-36.0
CN1CCN(c2ccc([N+](=O)[O-])c(-n3nc(-c4ccccc4)c4ccccc4c3=O)c2)CC1,-2.8,1.3,-19.8,9.6*,9.1
COC(=O)[C@@]1(OC(C)=O)CC(OC(C)=O)[C@H](OC(C)=O)[C@H](OC(C)=O)C1Br (stereo not given in full),nt,nt,6.6,1.3,-3.3
SMILES,ASAP1 GAP inh,ARFGAP1 inhibitor,HGIII-sPLA2 inh,PLC-gamma1 inh,PLC-beta3 inh
CCOC(=O)CSC1=C(C#N)C(=O)NC(c2ccc(OC)cc2)S1 (stereo not given),6.7,4.5,5.1,13.6*,17.2*
CCCC(=O)NC(c1cccc([N+](=O)[O-])c1)c1ccc2cccnc2c1O (stereo not given),-4.8,9.8,22.0*,-4.0,1.5
N/C(=N\N=C\c1ccc(O)cc1)c1nonc1N,5.0,4.2,2.2,10.7*,9.1
CCOC(=O)Cc1c(C)nc2c(-c3ccccc3)c[nH]n2c1=O,1.4,-5.5,9.7,-131.7,-153.1
Cc1cc(C)c(S(=O)(=O)Nc2ccc3c(c2)CCC3)c(C)c1,13.2,-10.3,-21.8,12.7*,4.1
C[C@H](O)[C@@H]1CN2CCc3ccc(N4CCOCC4)cc3[C@@H]2C[C@@H]1N(C)CC1CCCCC1,nt,nt,6.2,-10.9,-13.2
CC1=NN(c2ccccc2)C(=O)/C1=C/c1ccc[nH]1,6.3,-13.0,7.4,2.8,5.4
Cc1cc(C)n(-c2ccc(C(=O)N3CCN(c4ccccn4)CC3)cc2)n1,-18.1,4.2,-8.4,10.3*,1.1
CN(C)c1ccc(N=Nc2ccccc2C(=O)OCC(=O)NCC2CCCCC2)cc1,-0.8,8.7,13.5,10.5*,2.1
O=C(c1ccc(Cl)c(Cl)c1)N1CCC(=O)N(C(COCc2ccc(Cl)cc2)Cc2ccccc2)CC1 (stereo not given),9.1,10.1,-8.2,12.1*,5.2
O=c1cc(-c2ccccc2Cl)oc2cc(O)cc(O)c12,8.4,-1.6,-7.2,1.3,-0.6
O=c1c2cc3cc(Cl)ccc3nc2ncn1CCc1c[nH]c2ccccc12,nt,nt,-37.0,-4.3,0.2
CCCC(=O)NC(c1ccc(Cl)cc1Cl)c1ccc2cccnc2c1O (stereo not given),7.5,4.3,26.4*,-28.4,-19.6
COCCNC(=S)N/N=C(\C)c1ccccc1OC,0.0,-11.1,11.0,-6.2,-1.7
COc1cccc(CNC(=O)C[C@H]2CC[C@H]3[C@@H](COc4ccc(NC(=O)c5cccs5)cc4C(=O)N3C)O2)c1,nt,nt,-27.7,8.7,2.9
COc1ccc(S[C@]2(C(=O)N(C)C)CC(=O)N(C(=O)c3ccccc3)[C@@H]2c2ccc(OC)cc2)cc1,nt,nt,0.7,1.1,-0.4
CCc1ccc(S(=O)(=O)/N=C2\C=C(NS(=O)(=O)c3ccccc3)C(=O)c3ccccc32)cc1,10.6,-2.1,0.7,0.3,-10.1
COc1cc(/C=N/NC(=O)Cc2ccccc2)cc([N+](=O)[O-])c1O,-3.8,-1.5,0.7,5.0,-1.9
CC1=NN(c2ccccc2)C(=O)/C1=C/c1ccc(Cl)cc1,-9.7,27.7*,2.4,16.4*,3.4
CCN1CCN(CC(=O)Nc2cc(S(=O)(=O)N(CC)c3ccccc3)ccc2Cl)CC1,-10.1,5.3,-22.6,9.5*,3.2
COc1ccc(C2=Nn3c(nnc3-c3ccccc3)SC2)cc1OC,14.0,7.3,1.8,0.2,3.3
CC(=O)Nc1ccc(NC2=C/C(=N/S(=O)(=O)c3cccs3)c3ccccc3C2=O)cc1,19.7,8.6,-6.6,11.4*,7.1
O=C(CS(=O)CC(=O)Nc1cccc2c1CCCC2)Nc1ccc(F)cc1 (stereo not given),-12.0,13.9,-11.2,14.7*,7.6
